Results taken from ChEMBL document CHEMBL2086388, “Antihyperglycemic effect of syringaldehyde in streptozotocin-induced diabetic rats” (2012).
Active and inactive are the calls of the source. The rule behind the calls is not given here.

Legend:
[1] = tested on: Rattus norvegicus; test: Antihyperglycemic activity in STZ-induced diabetic rats assessed as reduction in plasma glucose levels at 100 mg/kg, po; assay type: functional
[2] = tested on: Rattus norvegicus; test: Antidiabetic activity in STZ-induced diabetic Wistar rats assessed as increase in response to exogenous insulin at 7.2 mg/kg, iv tid for 3 days; assay type: functional, organism-based; design: dose 7.2 mg/kg
In short: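 STZ-diabetic rats (STZ 60 mg/kg iv, glucose ≥20 mmol/L, used 2 weeks later) first given long-acting human insulin 1 IU/kg once daily. Compound or saline then given iv three times daily for 3 days. Challenge was short-acting human insulin iv 0.1–1.0 IU/kg. Femoral-vein blood taken at 30 min for plasma glucose. n=8 per group, means ± SE.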

[3] = tested on: Rattus norvegicus; test: Antihyperglycemic activity in Wistar rats assessed as reduction in plasma glucose levels at 7.2 mg/kg, iv administered 30 mins prior to glucose challenge measured after 120 mins; assay type: functional, organism-based; design: dose 7.2 mg/kg
In short: (§1)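 IV glucose challenge in pentobarbital-anesthetized (30 mg/kg ip) Wistar rats. Compound 7.2 mg/kg or saline injected into the tail vein; 30 min later the 0-min sample was drawn. Glucose 60.0 mg/kg then given via the femoral vein. Tail-vein plasma glucose measured at 5–120 min and compared with the vehicle group at each time. n=8.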

[4] = tested on: Rattus norvegicus; test: Antihyperglycemic activity in Wistar rats assessed as reduction in plasma glucose levels at 7.2 mg/kg, iv administered as bolus dose measured after 60 mins; assay type: functional; design: scale not given: the % may be the effect or the level left
In short: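 Normal fasted Wistar rats, n=8. Compound in saline given iv at 7.2 mg/kg. Tail-vein plasma glucose taken under pentobarbital anesthesia. Lowering expressed as percent decrease from the initial glucose value.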

[5] = tested on: Rattus norvegicus; test: Antihyperglycemic activity in STZ-induced diabetic Wistar rats assessed as reduction in plasma glucose levels at 1.8 mg/kg, iv administered as bolus dose measured after 60 mins; assay type: functional; design: scale not given: the % may be the effect or the level left
In short: (§2)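 Fasted rats made diabetic with STZ 60 mg/kg iv (plasma glucose ≥20 mmol/L plus polyuria) and used 2 weeks later. Compound dissolved in normal saline and given as an iv bolus over 1.8–7.2 mg/kg; controls got saline. Tail-vein plasma glucose measured at 60 min under pentobarbital 30 mg/kg ip. Activity = [(Gi−Gt)/Gi]×100%. n=8.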

[6] = tested on: Rattus norvegicus; test: Antihyperglycemic activity in iv dosed STZ-induced diabetic Wistar rats assessed as reduction in plasma glucose levels administered as bolus dose measured after 60 mins; assay type: functional, organism-based; in short: as §2
[7] = tested on: Rattus norvegicus; test: Antihyperglycemic activity in STZ-induced diabetic Wistar rats assessed as reduction in plasma glucose levels at 7.2 mg/kg, iv administered as bolus dose measured after 60 mins; assay type: functional; details: 1 h; in short: as §2
[8] = tested on: L6; test: Induction of glucose uptake in rat L6 cells after 60 mins by 2-NBDG fluorescence assay; assay type: functional, cell-based
In short: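 Rat L6 cells grown 48 h, trypsinized, 1×10^6 cells/mL. Cells incubated in PBS with 0.2 mM 2-NBDG plus compound or vehicle, 37 °C, 60 min in the dark. Then washed three times with cold PBS. Fluorescence read at ex 488/em 520 nm. Eight experiments per group, means ± SEM.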

[9] = tested on: Rattus norvegicus; test: Antihyperglycemic activity in Wistar rats assessed as reduction in plasma glucose levels at 7.2 mg/kg, iv administered 30 mins prior to glucose challenge measured after 5 mins; assay type: functional, organism-based; design: dose 7.2 mg/kg; in short: as §1
[10] = tested on: Rattus norvegicus; test: Antihyperglycemic activity in Wistar rats assessed as reduction in plasma glucose levels at 7.2 mg/kg, iv administered 30 mins prior to glucose challenge measured after 30 mins; assay type: functional, organism-based; design: dose 7.2 mg/kg; in short: as §1

CN(C)C(=N)NC(=N)N [METFORMIN]
Emax at 100 mg/kg [1]: 32%

COc1cc(C=O)cc(OC)c1O [SYRINGALDEHYDE]
Activity [2]: Active
Activity [3]: inactive
Activity [4]: 25.93%
Activity [5]: 11.08%
Activity [6]: Dose-dependent effect
Emax at 7.2 mg/kg [7]: 31.3%
Activity [8]: Dose-dependent effect
Activity [9]: Active
Activity [10]: Active
